Laboratory results as given in ChEMBL document CHEMBL4257453, “Identification of karanjin isolated from the Indian beech tree as a potent CYP1 enzyme inhibitor with cellular efficacy via screening of a natural product repository” (Medchemcomm, 2018).

How the values were obtained:
CYP1A1 [1] = molecular target: T1, CYP1A1 (Homo sapiens, UniProt P04798); test: Inhibition of recombinant human CYP1A1 expressed in baker's yeast-derived microsomes (Sacchrosomes) at 10 uM using 7-ethoxyresorufin substrate by EROD assay relative to control; conditions: probe 7-ethoxyresorufin
T1 sequence (P04798 whole entry): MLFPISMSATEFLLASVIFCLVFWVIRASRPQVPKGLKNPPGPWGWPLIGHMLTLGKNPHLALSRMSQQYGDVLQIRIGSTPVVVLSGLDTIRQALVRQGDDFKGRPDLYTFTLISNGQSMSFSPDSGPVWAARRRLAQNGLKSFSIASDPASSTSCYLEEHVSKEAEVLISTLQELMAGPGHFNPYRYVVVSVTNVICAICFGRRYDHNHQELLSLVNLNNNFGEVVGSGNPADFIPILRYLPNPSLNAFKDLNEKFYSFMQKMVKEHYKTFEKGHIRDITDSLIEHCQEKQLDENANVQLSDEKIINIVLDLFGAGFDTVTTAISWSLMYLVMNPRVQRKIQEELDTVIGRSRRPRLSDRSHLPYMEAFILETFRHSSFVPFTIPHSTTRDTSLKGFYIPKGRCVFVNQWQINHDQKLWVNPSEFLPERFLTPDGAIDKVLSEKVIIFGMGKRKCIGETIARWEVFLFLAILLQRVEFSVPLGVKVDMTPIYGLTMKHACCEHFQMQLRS
Summary of the method: (§1)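 Yeast microsomes carrying recombinant CYP (Sacchrosomes). Substrates per isoform are 7-ethoxyresorufin, 3-cyano-7-ethoxycoumarin, EOMCC or dibenzylfluorescein, read as endpoint fluorescence. Background from compound-only wells without enzyme is subtracted. Independent triplicate runs; α-naphthoflavone positive control.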

CYP1A2 = molecular target: T2, CYP1A2 (Homo sapiens, UniProt P05177); test: Inhibition of recombinant human CYP1A2 expressed in baker's yeast-derived microsomes (Sacchrosomes) at 10 uM using 3-cyano-7-ethoxycoumarin substrate by EROD assay relative to control; assay type: ADME; conditions: probe 3-cyano-7-ethoxycoumarin; summary of the method: as §1
T2 sequence (P05177 whole entry): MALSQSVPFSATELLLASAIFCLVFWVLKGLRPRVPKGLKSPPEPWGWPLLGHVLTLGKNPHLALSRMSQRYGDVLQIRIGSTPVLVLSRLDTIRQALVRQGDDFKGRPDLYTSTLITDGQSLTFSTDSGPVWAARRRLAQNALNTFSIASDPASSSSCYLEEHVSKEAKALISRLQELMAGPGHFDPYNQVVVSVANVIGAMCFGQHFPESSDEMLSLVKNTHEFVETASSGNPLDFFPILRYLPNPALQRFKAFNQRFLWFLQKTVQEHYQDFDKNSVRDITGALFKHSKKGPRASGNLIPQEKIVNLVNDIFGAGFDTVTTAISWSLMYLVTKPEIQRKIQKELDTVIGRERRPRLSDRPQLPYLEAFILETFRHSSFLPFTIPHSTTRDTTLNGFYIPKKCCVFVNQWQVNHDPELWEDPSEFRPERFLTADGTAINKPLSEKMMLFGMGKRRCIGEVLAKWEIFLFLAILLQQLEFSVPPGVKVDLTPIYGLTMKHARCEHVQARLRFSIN

CYP1B1 = molecular target: T3, CYP1B1 (Homo sapiens, UniProt Q16678); test: Inhibition of recombinant human CYP1B1 expressed in baker's yeast-derived microsomes (Sacchrosomes) at 10 uM using 7-ethoxyresorufin substrate by EROD assay relative to control; assay type: ADME; conditions: probe 7-ethoxyresorufin
T3 sequence (Q16678 whole entry): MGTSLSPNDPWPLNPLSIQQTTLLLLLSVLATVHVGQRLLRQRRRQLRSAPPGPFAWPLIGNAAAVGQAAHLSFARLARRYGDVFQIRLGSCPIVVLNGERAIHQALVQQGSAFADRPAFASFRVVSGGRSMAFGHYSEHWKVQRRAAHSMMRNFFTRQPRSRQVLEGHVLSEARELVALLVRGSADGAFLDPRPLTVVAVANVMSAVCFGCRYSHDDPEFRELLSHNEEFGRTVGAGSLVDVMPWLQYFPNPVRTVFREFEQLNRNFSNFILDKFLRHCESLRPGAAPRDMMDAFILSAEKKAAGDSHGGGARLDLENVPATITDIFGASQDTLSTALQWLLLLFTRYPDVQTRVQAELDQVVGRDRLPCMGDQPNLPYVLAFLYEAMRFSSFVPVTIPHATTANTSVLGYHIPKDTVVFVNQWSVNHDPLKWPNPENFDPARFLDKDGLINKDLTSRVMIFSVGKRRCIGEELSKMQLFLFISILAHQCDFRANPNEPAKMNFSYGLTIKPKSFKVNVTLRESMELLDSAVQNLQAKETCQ
Summary of the method: as §1, with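 “(Sacchrosomes). […]” for “(Sacchrosomes).”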

CYP2D6 = CYP2D6 (Homo sapiens, UniProt P10635); test: Inhibition of recombinant human CYP2D6 expressed in baker's yeast-derived microsomes (Sacchrosomes) at 10 uM using 7-ethoxy-methyloxy-3-cyanocoumarin substrate by EROD assay relative to control; assay type: ADME; conditions: probe 7-ethoxy-methyloxy-3-cyanocoumarin
Summary of the method: as §1, with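 “(Sacchrosomes). […]” for “(Sacchrosomes).”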

CYP3A4 = CYP3A4 (Homo sapiens, UniProt P08684); test: Inhibition of recombinant human CYP3A4 expressed in baker's yeast-derived microsomes (Sacchrosomes) at 10 uM using dibenzylfluorescein substrate by EROD assay relative to control; assay type: ADME; conditions: probe dibenzylfluorescein
Summary of the method: as §1, with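 “(Sacchrosomes). […]” for “(Sacchrosomes).”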

CYP2C9 = CYP2C9 (Homo sapiens, UniProt P11712); test: Inhibition of recombinant human CYP2C9 expressed in baker's yeast-derived microsomes (Sacchrosomes) at 10 uM using 3-cyano-7-ethoxycoumarin substrate by EROD assay relative to control; assay type: ADME; conditions: probe 3-cyano-7-ethoxycoumarin
Summary of the method: as §1, with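 “(Sacchrosomes). […]” for “(Sacchrosomes).”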

CYP2C19 = CYP2C19 (Homo sapiens, UniProt P33261); test: Inhibition of recombinant human CYP2C19 expressed in baker's yeast-derived microsomes (Sacchrosomes) at 10 uM using 3-cyano-7-ethoxycoumarin substrate by EROD assay relative to control; assay type: ADME; conditions: probe 3-cyano-7-ethoxycoumarin
Summary of the method: as §1, with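 “(Sacchrosomes). […]” for “(Sacchrosomes).”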

CYP1A1 [2] = molecular target: T1, CYP1A1; test: Inhibition of human recombinant CYP1A1 expressed in HEK293 cells at 10 uM using 7-ethoxyresorufin substrate preincubated for 30 mins followed by substrate addition and measured after 60 mins by fluorescence assay relative to control; assay type: cell-based; conditions: HEK293 cells expressing human recombinant CYP1A1, probe 7-ethoxyresorufin
Summary of the method: (§2)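 HEK293 cells adapted to suspension and transiently transfected with pcDNA3.1 plasmids carrying the individual CYP; 100×10^3 cells per well in triplicate. […] Fluorogenic substrate is then added at 5 μM and fluorescence read for 60 min.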

Cytochrome P450 1A1 = molecular target: T4, Cytochrome P450 1A1 (Homo sapiens, UniProt P04798); test: Inhibition of human recombinant CYP1A1 expressed in HEK293 cells using 7-ethoxyresorufin substrate preincubated for 30 mins followed by substrate addition and measured after 60 mins by fluorescence assay relative to control; assay type: cell-based; summary of the method: as §2
T4 sequence (P04798 whole entry): T1 sequence (P04798 whole entry)

Cytochrome P450 1A2 = molecular target: T5, Cytochrome P450 1A2 (Homo sapiens, UniProt P05177); test: Inhibition of human recombinant CYP1A2 expressed in HEK293 cells using 3-cyano-7-ethoxycoumarin substrate preincubated for 30 mins followed by substrate addition and measured after 60 mins by fluorescence assay relative to control; assay type: ADME, cell-based; summary of the method: as §2
T5 sequence (P05177 whole entry): T2 sequence (P05177 whole entry)

Cytochrome P450 1B1 = molecular target: T6, Cytochrome P450 1B1 (Homo sapiens, UniProt Q16678); test: Inhibition of human recombinant CYP1B1 expressed in HEK293 cells using 7-ethoxyresorufin substrate substrate preincubated for 30 mins followed by substrate addition and measured after 60 mins by fluorescence assay relative to control; assay type: ADME, cell-based; summary of the method: as §2
T6 sequence (Q16678 whole entry): T3 sequence (Q16678 whole entry)

Cytochrome P450 2D6 = Cytochrome P450 2D6 (Homo sapiens, UniProt P10635); test: Inhibition of human recombinant CYP2D6 expressed in HEK293 cells using 7-ethoxy-methyloxy-3-cyanocoumarin substrate substrate preincubated for 30 mins followed by substrate addition and measured after 60 mins by fluorescence assay relative to control; assay type: ADME, cell-based; summary of the method: as §2
Cytochrome P450 2C9 = Cytochrome P450 2C9 (Homo sapiens, UniProt P11712); test: Inhibition of human recombinant CYP2C9 expressed in HEK293 cells using 3-cyano-7-ethoxycoumarin substrate substrate preincubated for 30 mins followed by substrate addition and measured after 60 mins by fluorescence assay relative to control; assay type: ADME, cell-based; summary of the method: as §2
Cytochrome P450 2C19 = Cytochrome P450 2C19 (Homo sapiens, UniProt P33261); test: Inhibition of human recombinant CYP2C19 expressed in HEK293 cells using 3-cyano-7-ethoxycoumarin substrate substrate preincubated for 30 mins followed by substrate addition and measured after 60 mins by fluorescence assay relative to control; assay type: ADME, cell-based; summary of the method: as §2
Cytochrome P450 3A4 = Cytochrome P450 3A4 (Homo sapiens, UniProt P08684); test: Inhibition of human recombinant CYP3A4 expressed in HEK293 cells using dibenzylfluorescein substrate substrate preincubated for 30 mins followed by substrate addition and measured after 60 mins by fluorescence assay relative to control; assay type: ADME, cell-based
Summary of the method: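 HEK293 cells adapted to suspension and transiently transfected with pcDNA3.1 plasmids carrying the individual CYP; 100×10^3 cells per well in triplicate. Fluorogenic substrate is then added at 5 μM and fluorescence read for 60 min.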

Sequence of CYP3A4 (P08684 whole entry): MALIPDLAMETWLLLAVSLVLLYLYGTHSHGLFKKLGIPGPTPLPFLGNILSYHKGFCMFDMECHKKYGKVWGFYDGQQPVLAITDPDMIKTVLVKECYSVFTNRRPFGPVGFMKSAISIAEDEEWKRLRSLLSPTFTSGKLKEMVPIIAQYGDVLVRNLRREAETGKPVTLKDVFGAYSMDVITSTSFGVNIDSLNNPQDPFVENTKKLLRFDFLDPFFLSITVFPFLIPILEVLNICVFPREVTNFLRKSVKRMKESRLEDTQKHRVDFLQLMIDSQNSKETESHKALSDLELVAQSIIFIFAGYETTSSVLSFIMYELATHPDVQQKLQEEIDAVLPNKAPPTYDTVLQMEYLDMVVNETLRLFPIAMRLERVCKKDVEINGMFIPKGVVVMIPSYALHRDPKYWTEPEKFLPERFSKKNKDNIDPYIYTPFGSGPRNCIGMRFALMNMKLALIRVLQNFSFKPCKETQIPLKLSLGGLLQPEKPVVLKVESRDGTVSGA
Sequence of Cytochrome P450 3A4 (P08684 whole entry): as above
Sequence of CYP2C19 (P33261 whole entry): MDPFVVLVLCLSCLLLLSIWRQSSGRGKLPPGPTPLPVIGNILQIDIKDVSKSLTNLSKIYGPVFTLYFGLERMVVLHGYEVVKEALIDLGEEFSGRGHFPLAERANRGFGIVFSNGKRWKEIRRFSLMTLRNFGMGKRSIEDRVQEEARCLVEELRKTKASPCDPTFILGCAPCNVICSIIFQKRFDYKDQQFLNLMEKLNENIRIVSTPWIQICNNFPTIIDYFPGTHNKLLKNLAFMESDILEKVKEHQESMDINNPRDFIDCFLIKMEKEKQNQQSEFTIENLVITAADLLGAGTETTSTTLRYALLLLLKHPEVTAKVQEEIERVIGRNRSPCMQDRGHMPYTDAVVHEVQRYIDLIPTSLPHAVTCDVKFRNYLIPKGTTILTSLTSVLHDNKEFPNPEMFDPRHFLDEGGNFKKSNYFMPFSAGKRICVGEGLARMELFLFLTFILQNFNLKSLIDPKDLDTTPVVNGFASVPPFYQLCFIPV
Sequence of Cytochrome P450 2C19 (P33261 whole entry): as above
Sequence of Cytochrome P450 2C9 (P11712 whole entry): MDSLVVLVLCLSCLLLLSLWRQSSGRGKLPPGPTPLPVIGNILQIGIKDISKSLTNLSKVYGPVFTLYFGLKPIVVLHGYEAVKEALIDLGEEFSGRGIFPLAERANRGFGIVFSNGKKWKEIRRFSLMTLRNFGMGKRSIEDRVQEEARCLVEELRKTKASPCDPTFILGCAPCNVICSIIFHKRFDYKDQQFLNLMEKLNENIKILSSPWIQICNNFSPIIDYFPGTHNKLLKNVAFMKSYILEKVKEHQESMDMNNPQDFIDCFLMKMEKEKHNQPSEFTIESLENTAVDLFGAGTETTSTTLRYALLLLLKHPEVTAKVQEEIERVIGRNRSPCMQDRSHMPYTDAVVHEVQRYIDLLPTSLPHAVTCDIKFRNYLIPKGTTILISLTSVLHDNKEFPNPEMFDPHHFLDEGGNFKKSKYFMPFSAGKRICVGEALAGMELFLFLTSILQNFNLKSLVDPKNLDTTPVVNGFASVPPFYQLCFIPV
Sequence of CYP2C9 (P11712 whole entry): as above
Sequence of CYP2D6 (P10635 whole entry): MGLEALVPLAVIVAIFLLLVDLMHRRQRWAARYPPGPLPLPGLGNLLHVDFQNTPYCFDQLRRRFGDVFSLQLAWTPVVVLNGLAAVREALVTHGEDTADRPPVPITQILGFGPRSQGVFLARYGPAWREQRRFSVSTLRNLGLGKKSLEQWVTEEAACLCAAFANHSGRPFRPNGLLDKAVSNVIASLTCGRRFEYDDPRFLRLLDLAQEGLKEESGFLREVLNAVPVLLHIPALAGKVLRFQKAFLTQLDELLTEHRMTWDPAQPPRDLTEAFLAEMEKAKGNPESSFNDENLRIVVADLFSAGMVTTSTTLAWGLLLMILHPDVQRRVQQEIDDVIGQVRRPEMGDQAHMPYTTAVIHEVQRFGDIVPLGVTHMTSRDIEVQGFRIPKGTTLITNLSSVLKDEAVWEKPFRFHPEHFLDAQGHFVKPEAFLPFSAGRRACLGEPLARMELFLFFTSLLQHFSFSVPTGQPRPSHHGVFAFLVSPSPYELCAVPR
Sequence of Cytochrome P450 2D6 (P10635 whole entry): as above

Row | SMILES | inhibition at 10 µM (CYP1A1 [1]) | inhibition at 10 µM (CYP1A2) | inhibition at 10 µM (CYP1B1) | inhibition at 10 µM (CYP2D6) | inhibition at 10 µM (CYP3A4) | inhibition at 10 µM (CYP2C9) | inhibition at 10 µM (CYP2C19) | inhibition at 1 h, 10 µM (CYP1A1 [2]) | IC50 (Cytochrome P450 1A1) | Ki (Cytochrome P450 1A1) | IC50 (Cytochrome P450 1A2) | Ki (Cytochrome P450 1A2) | IC50 (Cytochrome P450 1B1) | IC50 (Cytochrome P450 2D6) | IC50 (Cytochrome P450 2C9) | IC50 (Cytochrome P450 2C19) | IC50 (Cytochrome P450 3A4)
1 | Nc1nccc(-c2c[nH]c3ccc(Br)cc23)n1 [MERIDIANIN C] | 50 to 52% | 55% | 7% | 5% | 10% | 3% | 2% | 41% | 9.23 µM | 9.48 µM | 8.72 µM | 8.78 µM | 0.213 µM | > 10 µM | > 10 µM | > 10 µM | > 10 µM
2 | O=C1C=CC(=O)c2c(O)ccc(O)c21 [NAPHTHAZALIN] | 79 to 99% | 82% | 8% | 5% | 15% | 5% | 4% | 78% | 3.82 µM | 3.66 µM | 2.16 µM | 2.22 µM | > 10 µM | > 10 µM | > 10 µM | > 10 µM | > 10 µM
3 | COc1c2ccoc2c(OCC=C(C)C)c2oc(=O)ccc12 [PHELLOPTERIN] | 87 to 97% | 96% | 98% | 20% | 12% | 3% | 5% | 90% | 0.58 µM | 0.62 µM | 0.42 µM | 0.38 µM | 0.22 µM | > 10 µM | > 10 µM | > 10 µM | > 10 µM
